# PGE2 EP2 inh: human EP2 receptor antagonists, primary screen, TR-FRET cAMP, C6 glioma cells; C6 glioma cells expressing human EP2; cells stimulated with saturating PGE2; 260,000 compounds, 0.52% hits; inhibition, % at 25 µM; Prostaglandin E2 receptor EP2 subtype (Homo sapiens), P43116;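 active means percent inhibition above 40 after rounding to a whole number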;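 further: rat C6 glioma host cells with rolipram phosphodiesterase inhibitor present; the protocol text gives 20 µM as final concentration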
# NPY-Y1 PAM-ag: NPY-Y1 receptor potentiators or agonists, primary screen, cell-based; NPY-Y1 expressing cells, potentiator/agonist activation; 220,000 compounds, 0.37% hits; Neuropeptide Y receptor type 1 (Homo sapiens), P25929; AID 1304, 2008; activation, % at 3.6 µM; in the data active means activation above about 33%, passing the limit was not always enough;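 further: cells stimulated with NPY at EC10 then isoproterenol at EC100; 0% = low agonist plus stimulus and 100% = saturating agonist plus stimulus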
# Target sequence (P25929 whole entry, looked up): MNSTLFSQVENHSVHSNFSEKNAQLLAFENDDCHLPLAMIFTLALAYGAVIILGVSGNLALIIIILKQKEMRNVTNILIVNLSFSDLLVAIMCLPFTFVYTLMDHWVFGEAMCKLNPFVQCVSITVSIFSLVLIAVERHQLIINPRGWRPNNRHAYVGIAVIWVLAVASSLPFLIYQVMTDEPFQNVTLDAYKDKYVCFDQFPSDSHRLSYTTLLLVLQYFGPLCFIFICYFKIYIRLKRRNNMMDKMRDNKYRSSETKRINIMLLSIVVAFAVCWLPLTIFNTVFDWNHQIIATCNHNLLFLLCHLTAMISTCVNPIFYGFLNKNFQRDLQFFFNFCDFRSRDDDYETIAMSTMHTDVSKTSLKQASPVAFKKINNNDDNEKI
# NPY2 pot ag: NPY-Y2 potentiators or agonists, primary screen, cell-based. 220,000 compounds, 0.45% hits. cells expressing NPY-Y2, potentiator/agonist read-out. activation, % at 3.6 µM. Neuropeptide Y receptor type 2 (Homo sapiens), P49146; in the data active means activation above about 27%;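 further: cells stimulated with NPY near EC25 plus isoproterenol at EC100; 0% = vehicle plus submaximal agonist and 100% = vehicle plus saturating agonist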
# NPY-Y2 antag: NPY-Y2 receptor antagonists, primary screen, cell-based | Neuropeptide Y receptor type 2 (Homo sapiens), P49146 | NPY-Y2 expressing cells, antagonist mode | inhibition, % at 2.7 µM | 140,000 compounds, 0.99% hits | AID 793, 2007; in the data active means inhibition above about 17%;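 further: 0% = vehicle with agonist challenge and 100% = reference antagonist with challenge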
# EP2 modulator: EP2 receptor modulators, cAMP readout, primary screen, cell-based, HTRF cAMP, PGE2 stimulation | induction, % at 25 µM | AID 940, 2007 | EP2-expressing cells, cAMP HTRF FRET, PGE2 co-stimulation | 260,000 compounds, 0.83% hits;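 active means compounds whose cAMP rise, as percent of the full-agonist control response, exceeds 60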;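 further: rat C6 glioma line stably carrying human EP2 under a CMV promoter; the protocol text gives 20 µM as final concentration; 100% = response of wells given 1 µM PGE2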
# NPY-Y1 antag: NPY-Y1 receptor antagonists, primary screen, cell-based; HEK293-CNG Y1 cells, membrane potential fluorescence; NPY at EC95, then isoproterenol; inhibition, % at 3.6 µM; 200,000 compounds, 1% hits;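 active means inhibition above the campaign mean inhibition of all tested compounds plus 3 SD, cut at about 20% in these data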;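 further: 0% = DMSO wells given NPY plus isoproterenol and 100% = isoproterenol alone without NPY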
#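 System: HEK293 cells with Y1 receptor plus CNG channel / Probe or stimulus: NPY 25 nM then isoproterenol 1 µM plus Ro 20-1724 25 µM / Compound: one concentration, 3.6 µM, in 0.4% DMSO / Schedule: compound incubation 1 h at room temperature, readout 45 min post-stimulation / Measured by: membrane potential fluorescence / Read-out: % inhibition of NPY effect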
# * marks the source's active call; other numbers are inactive results; nt = no result shown; ! = repeats disagree. Only some compounds are listed: those with a hit (about 2.8% of all), similar ones and a draw of the others.
SMILES,PGE2 EP2 inh,NPY-Y1 PAM-ag,NPY2 pot ag,NPY-Y2 antag,EP2 modulator,NPY-Y1 antag
CCOC(=O)C1CCN(CC(O)COCc2ccc3c(c2)OCO3)CC1 (centres undefined),4,1,-3,nt,-8,-1
CCOC(=O)c1c(C)nc2ccccc2c1C,17,0,10,7,17,5
CC(=O)Oc1c(C)cc(Cl)cc1C(=O)Nc1ccc([N+](=O)[O-])cc1Cl,7,-49,25,20*,-7,16
Cc1cc(C)cc(C(=O)NC(=S)Nc2ccc3c(c2)OCCO3)c1,10,-15,-9,8,36,6
COc1ccccc1NC(=O)C(NC(=O)OC(C)(C)C)C(C)OCc1ccccc1 (centres undefined),4,-7,1,6,63*,7
O=c1[nH]c(Cc2ccccn2)nc2scc(-c3ccc(Cl)cc3)c12,10,25,11,nt,27,-8
O=C(Cn1nc(-c2ccc(N3CCOCC3)c([N+](=O)[O-])c2)c2ccccc2c1=O)N1CCCCC1,3,-14,-35,57*,42,25*
COc1ccc(C(=O)NC(=S)Nc2ccc(S(=O)(=O)Nc3nc(C)cc(C)n3)cc2)cc1,70*,nt,nt,nt,-98,nt
COc1ccccc1C(=O)Nc1ccc(C2=NNC(=O)CC2C)cc1 (centres undefined),15,-77,-17,72*,29,96*
CC(=O)Nc1ccc2nc(-c3ccc(Br)o3)[nH]c2c1,8,-12,4,2,-14,7
Cc1ccc(S(=O)(=O)N2CCCC2)cc1[N+](=O)[O-],8,15,7,1,3,0
CCOC(=O)c1c(NC(=O)c2cccs2)sc2c1CCC2,76*,nt,nt,nt,nt,nt
COc1cccc(-c2[nH]ncc2CN(C)CCOc2ccccc2)c1,4,nt,nt,nt,-26,nt
c1ccc(SC(Sc2ccccc2)c2ccc3c(c2)OCO3)cc1,41*,nt,nt,nt,27,nt
CCOC(=O)c1c(NC(=O)CC2SC(N)=NC2=O)sc2c1CCC(C)C2 (centres undefined),12,-20,5,2,68*!,0
COc1ccc(CC(=O)Nc2nnc(Cc3ccc(OC)c(OC)c3)s2)cc1,14,nt,nt,nt,24,nt
COCCN(Cc1cc2cc(C)cc(C)c2[nH]c1=O)C(=O)Nc1ccc(Cl)cc1,10,nt,nt,nt,-13,nt
COc1cccc(C(=O)NC(c2ccccc2)C2CCCC2)c1 (centres undefined),11,7,-9,nt,3,22*
CCOC(=O)c1c(C)oc2ccc(OCC(=O)NN)cc12,5,nt,nt,nt,-3,nt
S=C(NCCc1ccccc1)N/N=C/c1c(Cl)cccc1Cl,4,-41,-17,23*,3,22*
CSc1nc(-c2ccccc2)nc2c1COC(C)(C)C2,12,9,-25,2,64*,2
C=C[C@]1(C)C[C@H](OC(=O)CO)[C@]2(C)C3C(=O)CC[C@]3(CC[C@H]2C)[C@H](C)[C@H]1O (some centres undefined),56*,nt,nt,nt,-9,nt
COc1ccccc1-c1nnc2n1N=C(c1ccc(O)c(O)c1)CS2,4,0,-19,3,-5,5
Cc1c(O)c(CN(C)C)cc2c1oc(=O)c1ccccc12,5,84*,51*,nt,12,nt
N=c1c(C(=O)NCc2ccc(F)cc2)cc2c(=O)n3ccccc3nc2n1Cc1ccco1,nt,8,6,16,-20,3
SMILES,PGE2 EP2 inh,NPY-Y1 PAM-ag,NPY2 pot ag,NPY-Y2 antag,EP2 modulator,NPY-Y1 antag
C/C(=N\NC(=O)c1ccc(C)cc1C)c1ccc2c(c1)Nc1ccccc1S2,43*,21,-1,-5,-75,3
COc1cc(/C=N/NC(=O)CSc2cc(C)c(Br)cc2C)ccc1O,41*,5,-15,3,-33,1
O=C(O)CSC1=NC(=Nc2ccc(Cl)cc2)C2(CCCCC2)N1c1cccc(C(=O)O)c1,9,1,6,1,27,-2
CCOc1ccccc1NC(=O)C(NCC1CCCCC1)c1ccccc1 (centres undefined),9,2,-2,nt,65*,11
COc1cccc(C(=O)Nc2ccccc2)c1,5,2,1,3,15,-1
O=C(C1CCCO1)N1CCC(O)(c2cccc(F)c2)CC1 (centres undefined),3,nt,nt,nt,-15,nt
CC1C2C(c3ccccc3)N(C)C(=O)N(C)C2N(C)C(=O)N1C (centres undefined),6,12,5,1,20,-3
COC(=O)CSc1nc2ccc(NC(C)=O)cc2s1,12,68*,62*,2,-8,-8
Cn1ncc(Cl)c1C(=O)Nc1cccnc1,6,43*,-4,5,10,-2
COc1ccc(NC(=S)Nc2ccc3nsnc3c2)cc1,42*,-5,3,-1,-95,4
Cc1cccc(N2CCN(Cc3nc(-c4ccccc4Cl)oc3C)CC2)n1,4,-18,-39,nt,-7,20*
OC(COc1cccc2ccccc12)CN1CCNCC1 (centres undefined),4,nt,nt,nt,-22,nt
CC1CCN(C(=O)CN(C)S(=O)(=O)c2ccccc2)CC1,12,nt,nt,nt,1,nt
CN(C)CCCN(C(=O)/C=C/c1cccs1)c1nc2ccc(F)cc2s1,8,-9,10,nt,-51,9
CCN(CC)Cc1ccc(C(=O)N2CCC(c3ccncc3)CC2)o1,6,nt,nt,nt,-8,nt
O=C1CC(=C(c2ccccc2)c2ccccc2)C(=O)N1CCCCN1CCN(c2cccc(Cl)c2)CC1,16,11,1,8,37,16
CCOc1ccc(-c2[nH]nc3c2C(c2ccc(OC)cc2OC)C(C#N)=C(N)O3)cc1 (centres undefined),12,nt,nt,nt,2,nt
CCCC(c1nnnn1C(C)(C)C)N(Cc1ccco1)Cc1cc2cc(C)ccc2[nH]c1=O (centres undefined),7,nt,nt,nt,66*,nt
Nc1ccccc1SCC(=O)N1c2ccccc2Sc2ccc(C(F)(F)F)cc21,5,nt,nt,nt,88*,nt
Cn1c(Cc2cccs2)nnc1SCC(=O)N1CCCc2ccccc21,10,11,-1,3,1,1
O=C(c1cccs1)N1N=C(c2ccccc2)CC1c1ccccc1O (centres undefined),3,-16,-13,nt,24,5
O=C(N/N=C/c1ccccc1)c1ccc(OCc2ccccc2)cc1,6,-3,-20,nt,-8,11
COc1ccc(N(C(=O)c2cnsn2)C(C(=O)NC2CCCCC2)c2ccncc2)cc1 (centres undefined),6,-10,-9,1,7,17
CCN(CC)c1ccc(C2=NNC(=O)CC2C)cc1[N+](=O)[O-] (centres undefined),3,-85,-45,71*,29,64*
O=C(/C(=C/c1ccc(Cl)cc1)c1nc2ccccc2[nH]1)c1cccs1,9,-50,-9,46*,-2,23*
COc1cc(CC(=O)N2CCC(c3ccccc3F)CC2)cc(OC)c1OC,nt,nt,nt,nt,-19,nt
